Where “and” joins values, the source holds several entries; their conditions need not be identical. Equal values may be shown once. Calls of active or inactive are those of the source.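 How the source made its calls: active means IC50 of 10 µM or lower; inactive means IC50 above 10 µM.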
target: Insulin-degrading enzyme (Homo sapiens) (UniProt P14735); assay: fluorescent artefact check on IDE activity – biochemical, fluorogenic FRET1 peptide, fluorescence, powder samples, artefact control for IDE inhibitor project, late-stage follow-up (AID 624066); conditions: recombinant IDE
Summary of the method: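 System: purified recombinant wild-type IDE. Buffer or medium: pH 7.4 HEPES buffer with NaCl, MgCl2, 0.1% BSA. Reagent: fluorogenic FRET1 peptide substrate at 1 µM final. Incubation: 2 h kinetic read at 22 °C, 2-min intervals. Technique: fluorescence intensity at 385 nm emission, 335 nm excitation. Replicates: triplicate.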

Sequence of Insulin-degrading enzyme (Homo sapiens) (P14735 whole entry, looked up): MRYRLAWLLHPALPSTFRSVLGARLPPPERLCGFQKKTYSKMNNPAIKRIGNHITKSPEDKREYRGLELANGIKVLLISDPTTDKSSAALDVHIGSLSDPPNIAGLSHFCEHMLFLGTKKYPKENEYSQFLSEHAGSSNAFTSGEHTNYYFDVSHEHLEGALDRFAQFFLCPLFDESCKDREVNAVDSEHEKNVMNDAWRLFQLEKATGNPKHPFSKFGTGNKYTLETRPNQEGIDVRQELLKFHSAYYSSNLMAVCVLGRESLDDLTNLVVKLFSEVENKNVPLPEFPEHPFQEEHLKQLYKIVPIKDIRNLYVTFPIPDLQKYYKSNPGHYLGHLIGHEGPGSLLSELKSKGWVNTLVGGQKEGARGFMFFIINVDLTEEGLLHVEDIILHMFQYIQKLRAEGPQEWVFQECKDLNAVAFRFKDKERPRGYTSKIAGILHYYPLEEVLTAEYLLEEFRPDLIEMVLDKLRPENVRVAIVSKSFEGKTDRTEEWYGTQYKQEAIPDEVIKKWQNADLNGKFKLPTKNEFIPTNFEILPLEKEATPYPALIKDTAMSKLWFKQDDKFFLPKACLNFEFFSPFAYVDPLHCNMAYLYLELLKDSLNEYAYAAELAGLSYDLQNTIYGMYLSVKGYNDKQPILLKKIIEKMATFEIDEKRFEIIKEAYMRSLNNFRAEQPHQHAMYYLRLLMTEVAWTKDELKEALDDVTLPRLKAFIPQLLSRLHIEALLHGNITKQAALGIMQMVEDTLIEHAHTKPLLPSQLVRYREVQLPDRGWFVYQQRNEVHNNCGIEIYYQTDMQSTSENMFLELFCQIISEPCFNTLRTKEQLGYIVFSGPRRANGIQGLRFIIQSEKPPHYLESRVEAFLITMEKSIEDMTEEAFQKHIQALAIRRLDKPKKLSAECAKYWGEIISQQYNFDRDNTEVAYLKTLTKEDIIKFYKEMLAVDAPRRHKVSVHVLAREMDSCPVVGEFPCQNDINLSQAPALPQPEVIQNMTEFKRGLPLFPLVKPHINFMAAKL

Row | IC50 | Structure (SMILES)
1 | > 100 µM (inactive) | COc1ccc(-c2nc(C(=O)Nc3cccc(C(F)(F)F)c3)cs2)cc1
2 | 5 µM | Clc1cccc(-c2nnc(SCc3nc4ccccc4[nH]3)n2Cc2ccco2)c1
3 | > 10 µM (inactive) | O=C(c1ccc2c(c1)OCCO2)N1CCCN(C(=O)C2COc3ccccc3O2)CC1 (stereo unspecified)
4 | > 100 µM (inactive) | O=C(Nc1ccc2oc(-c3cccnc3)nc2c1)c1ccc2c(c1)OCCO2
5 | > 100 µM (inactive) | O=C(CSc1nnc(-c2cccc(Cl)c2)n1Cc1ccco1)Nc1ccc2cn[nH]c2c1
6 | > 100 µM (inactive) | COc1ccc(NC(=O)CSc2nnc(CN3CCOCC3)n2C)cc1Cl
7 | 5 µM | Cc1c(CCC(=O)NCCCn2ccnc2)c(=O)oc2cc3oc4c(c3cc12)CCCC4
8 | > 10 µM (inactive) | COc1ccc(C(=O)N2CCCN(C(=O)C3COc4ccccc4C3)CC2)cc1OC (stereo unspecified)
9 | > 100 µM (inactive) | O=C(CSc1nnc(-c2cccc(Cl)c2)n1Cc1ccco1)Nc1ccccc1C(F)(F)F
10 | > 10 µM (inactive) | COc1ccc(C(=O)N2CCCN(C(=O)C3CCc4ccccc4O3)CC2)cc1OC (stereo unspecified)
11 | > 100 µM (inactive) | O=C(Nc1cc(C(F)(F)F)cc(C(F)(F)F)c1)c1csc(-c2ccncc2)n1
12 | > 10 µM (inactive) | O=C(c1ccc2c(c1)OCCO2)N1CCN(C(=O)C2COc3ccccc3C2)CC1 (stereo unspecified)
13 | > 100 µM (inactive) | Cc1ccc(NC(=O)CSc2nnc(-c3cccc(Cl)c3)n2Cc2ccco2)c(C)c1
14 | > 10 µM (inactive) | COc1ccc(C(=O)N2CCCN(C(=O)C3COc4ccccc4O3)CC2)cc1OC (stereo unspecified)
15 | > 10 µM (inactive) | O=C(c1ccc2c(c1)OCO2)N1CCCN(C(=O)C2CCc3ccccc3O2)CC1 (stereo unspecified)
16 | > 10 µM (inactive) | O=C(c1ccc2c(c1)OCO2)N1CCN(C(=O)C2COc3ccccc3C2)CC1 (stereo unspecified)
17 | > 10 µM (inactive) | O=C(c1ccc2c(c1)OCCO2)N1CCN(C(=O)C2COc3ccccc3O2)CC1 (stereo unspecified)
18 | 0.2 µM | O=c1c2ccccc2sn1-c1cc(S(=O)(=O)N2CCOCC2)ccc1N1CCOCC1
19 | > 10 µM (inactive) | COc1cc(/C=C2\SC(=S)N(NC(C)=O)C2=O)ccc1OC(=O)c1ccco1
20 | > 100 µM (inactive) | CC(Sc1nnc(-c2cccnc2)n1-c1ccccc1F)C(=O)N1CCCc2ccccc21 (stereo unspecified)
21 | > 10 µM (inactive) | O=C(c1ccc2c(c1)OCO2)N1CCN(C(=O)C2CCc3ccccc3O2)CC1 (stereo unspecified)
22 | 5 µM | O=C(O)c1ccccc1NS(=O)(=O)c1cccc(-n2sc3ccccc3c2=O)c1
23 | > 10 µM (inactive) | O=C(c1ccc2c(c1)OCCO2)N1CCCN(C(=O)C2COc3ccccc3C2)CC1 (stereo unspecified)
24 | > 10 µM (inactive) | O=C(c1ccc2c(c1)OCO2)N1CCN(C(=O)C2COc3ccccc3O2)CC1 (stereo unspecified)
25 | > 100 µM (inactive) | CCN(CC)c1ccc(/C=C2\C(=N)N3N=C(CC(=O)N4CCOCC4)SC3=NC2=O)cc1

Row | IC50 | Structure (SMILES)
26 | > 10 µM (inactive) | O=C(c1ccc2c(c1)OCO2)N1CCCN(C(=O)C2COc3ccccc3C2)CC1 (stereo unspecified)
27 | > 100 µM (inactive) | O=C(CSc1nnc(-c2cccc(Cl)c2)n1Cc1ccco1)c1ccc2ccccc2c1
28 | > 10 µM (inactive) | O=C(c1ccc2c(c1)OCO2)N1CCCN(C(=O)C2COc3ccccc3O2)CC1 (stereo unspecified)
29 | > 10 µM (inactive) | O=C(c1ccc2c(c1)OCCO2)N1CCCN(C(=O)C2CCc3ccccc3O2)CC1 (stereo unspecified)
30 | 0.4 µM | Cn1c(=O)c(C(=O)CN2CCCc3ccccc32)c(N)n(Cc2ccccc2)c1=O
31 | > 100 µM (inactive) | O=C(C1CC1)N1CCN(c2ccnc3cc(Cl)ccc23)CC1
32 | inactive | Cc1ccc(C)c(N2C(=N)S/C(=C\c3ccc(-c4ccccc4C(=O)O)o3)C2=O)c1
33 | 9 µM and 6.4 µM | Cc1cccc(-c2nnc(SCc3nc4ccccc4[nH]3)n2Cc2ccco2)c1
34 | > 100 µM (inactive) | Cc1nc(-c2cccnc2)sc1C(=O)Nc1cccc(C(F)(F)F)c1
35 | > 100 µM (inactive) | O=C(Nc1cccc(C(F)(F)F)c1)c1csc(Cc2cccc(C(F)(F)F)c2)n1
36 | > 100 µM (inactive) | O=C(Nc1cccc(C(F)(F)F)c1)c1csc(-c2ccccc2)n1
37 | > 100 µM (inactive) | Nc1c(C(=O)Nc2nccs2)sc2nc(-c3cccs3)cc(C(F)(F)F)c12
38 | > 100 µM (inactive) | Cc1ccc(-c2nc(C(=O)Nc3cccc(C(F)(F)F)c3)cs2)cc1
39 | inactive | CCOc1ccc2[nH]c3c(N4CCN(C(=O)c5ccco5)CC4)ncnc3c2c1
40 | > 10 µM (inactive) | O=C(c1ccc2c(c1)OCO2)N1CCN(C(=O)[C@H]2COc3ccccc3O2)CC1
41 | > 10 µM (inactive) | COc1ccc(C(=O)N2CCN(C(=O)C3COc4ccccc4C3)CC2)cc1OC (stereo unspecified)
42 | > 100 µM (inactive) | Cn1c(SCc2nc3ccccc3[nH]2)nnc1-c1cccc(Cl)c1
43 | > 10 µM (inactive) | COc1ccc(C(=O)N2CCN(C(=O)C3CCc4ccccc4O3)CC2)cc1OC (stereo unspecified)
44 | 5 µM | O=C(Nc1cccc(C(F)(F)F)c1)c1csc(-c2ccncc2)n1
45 | 6.4 µM | COc1cccc(-c2nnc(SCc3nc4ccccc4[nH]3)n2Cc2ccco2)c1
46 | > 10 µM (inactive) | O=C(c1ccc2c(c1)OCCO2)N1CCN(C(=O)C2CCc3ccccc3O2)CC1 (stereo unspecified)
47 | > 100 µM (inactive) | O=C(Nc1cccc(C(F)(F)F)c1)c1csc(-c2cccc(C(F)(F)F)c2)n1
48 | inactive | Clc1cccc(-c2nnc(SCc3nc4ccccc4[nH]3)n2-c2ccccc2)c1
49 | > 10 µM (inactive) | O=C(c1ccc2c(c1)OCO2)N1CCN(C(=O)[C@@H]2COc3ccccc3O2)CC1
50 | > 100 µM (inactive) | O=C(CSc1nnc(-c2cccc(Cl)c2)n1Cc1ccco1)Nc1ccc2c(c1)OCCO2

Row | Structure (SMILES) | IC50
51 | COc1ccc(C(=O)N2CCN(C(=O)C3COc4ccccc4O3)CC2)cc1OC (stereo unspecified) | 1.2 µM and > 10 µM (inactive) and > 100 µM (inactive)
